ChEMBL document CHEMBL1821704, “Diarylheptanoids from Curcuma kwangsiensis and their inhibitory activity on nitric oxide production in lipopolysaccharide-activated macrophages” (Bioorg Med Chem Lett, 2011)

How the values were obtained:
RAW264.7 [1] = test: Inhibition of LPS-induced nitric oxide production in mouse RAW264.7 cells after 24 hrs by Griess reaction based spectrophotometry; format: functional, cell-based; conditions: RAW264.7, 24 h
Outline: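 Cells plated at 1 × 10⁵ cells/well and stimulated with LPS, with or without compound, for 24 h at 37 °C. Nitrite was read at 550 nm against a sodium nitrite standard curve. Triplicate wells; mean SD of three independent experiments.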

RAW264.7 [2] = test: Cytotoxicity against mouse RAW264.7 cells at 100 uM after 24 hrs by MTT assay; format: cell-based; conditions: raw264.7, 24 h

| IC50 (RAW264.7 [1]) | SMILES | Activity (RAW264.7 [2]) |
| --- | --- | --- |
| 35.5 µM | CC(=O)O[C@H](CCc1ccc(O)c(O)c1)C[C@H](O)CCc1ccc(O)c(O)c1 | Toxic |
| 2.81 µM | COc1cc(CC[C@@H](O)C[C@@H](O)CCc2ccc(O)cc2)ccc1O (relative stereo) | Non-toxic |
| > 100 µM | Oc1ccc(CC[C@@H](O)C[C@@H](O)CCc2ccc(O)cc2)cc1 | Non-toxic |
| 2.41 µM | COc1cc(CC[C@@H](O)C[C@@H](O)CCc2ccc(O)cc2)cc(O)c1O (relative stereo) | Toxic |
| 10.7 µM | CC(=O)O[C@H](CCc1ccc(O)cc1)C[C@@H](CCc1ccc(O)c(O)c1)OC(C)=O | Non-toxic |
| 11.5 µM | Oc1ccc(CC[C@@H](O)C[C@H](O)CCc2ccc(O)c(O)c2)cc1 | Non-toxic |
| 9.37 µM | COc1cc(CCC(=O)C[C@@H](O)CCc2ccc(O)c(O)c2)ccc1O | Toxic |
| 9.52 µM | CC(=O)O[C@H](CCc1ccc(O)c(O)c1)C[C@H](O)CCc1ccc(O)cc1 | Toxic |
| 32 µM | CC(=O)O[C@H](CCc1ccc(O)cc1)C[C@H](O)CCc1ccc(O)cc1 | Non-toxic |
| 9.52 µM | CC(=O)O[C@@H](CCc1ccc(O)c(O)c1)C[C@@H](O)CCc1ccc(O)cc1 | Toxic |
| – | C[C@]12CCC(=O)C=C1CC[C@@H]1[C@@H]2[C@@H](O)C[C@@]2(C)[C@H]1CC[C@]2(O)C(=O)CO [HYDROCORTISONE] | Non-toxic |
| – | COc1ccc2c(c1)c(CC(=O)O)c(C)n2C(=O)c1ccc(Cl)cc1 [INDOMETHACIN] | Non-toxic |
| 37.5 µM | COc1cc(CCC(=O)C[C@@H](O)CCc2ccc(O)cc2)ccc1O | Non-toxic |
| 82.8 µM | O=C(CCc1ccc(O)cc1)C[C@@H](O)CCc1ccc(O)c(O)c1 | Non-toxic |
| 3.13 µM | Oc1ccc(CC[C@H](O)C[C@H](O)CCc2ccc(O)c(O)c2)cc1 (relative stereo) | Toxic |
| 25.8 µM | COc1cc(CC[C@@H](O)C[C@H](O)CCc2ccc(O)c(O)c2)ccc1O | Non-toxic |
| 7.98 µM | CC(=O)O[C@H](CCc1ccc(O)c(O)c1)C[C@@H](CCc1ccc(O)c(O)c1)OC(C)=O | Toxic |
| 75.7 µM | O=C(CCc1ccc(O)cc1)C[C@@H](O)CCc1ccccc1 | Non-toxic |
| > 100 µM | Oc1ccc(CC[C@@H](O)C[C@H](O)CCc2ccc(O)cc2)cc1 [(+)-HANNOKINOL] | Non-toxic |
